Most compounds without a hit are left out; they make up all but 2% or so of the library.
eIF4H FP inh – human eIF4H binding inhibitors, primary screen, translation initiation inhibitor project, biochemical, uHTS, fluorescence polarization; 0.94% of 290,000 active; eIF4H fluorescence polarization binding assay; inhibition, % at 35 µM;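 further: calls also rest on retests at 20 µM and on dose response follow-up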
MLLE-PAM2 inh – inhibitors of PABP1 MLLE–PAM2 peptide binding, primary screen, biochemical, fluorescence polarization, FITC-PAM2, GST-MLLE. 0.36% of 360,000 active. inhibition, % at 20 µM. Polyadenylate-binding protein 1 (Homo sapiens), P11940. AID 588489, 2011; in the data active means inhibition above about 35%, passing the limit was not always enough
PABP polyA inh – PABP poly(A) RNA binding inhibitors, primary screen, biochemical, fluorescence polarization, uHTS | 1% of 290,000 active | inhibition, % at 35 µM | Polyadenylate-binding protein 1 (Homo sapiens), P11940;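 further: calls also rest on retests at 20 µM and on dose response follow-up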
DNA FID counter-1 – compounds displacing fluorescent DNA intercalator, primary screen, artefact control for HCV NS3 helicase inhibitor project, biochemical, FID fluorescence | DNA fluorescent intercalator displacement | inhibition, % at 7.9 µM | 0.17% of 290,000 active | AID 1845, 2009; in the data active means inhibition above about 37%;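 further: higher means more ethidium bromide displaced from hairpin DNA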
HCV NS3 hel inh – inhibitors of HCV NS3 helicase, primary screen, biochemical, Cy5 molecular beacon fluorescence; AID 1800, 2009; NS3 helicase DNA unwinding; inhibition, % at 10.9 µM; Hepatitis C virus NS3 helicase; 0.56% of 290,000 active;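 active means inhibition above the mean of all tested compounds plus 3 SD, set per campaign, cut at about 35% in these data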
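Material: hepatitis C virus NS3 helicase domain fragment enzyme; measured by: Cy5 fluorescence, 0 and 60 min reads; control set: DMSO and thioflavine S; incubation: 60 min unwinding reaction at 25 °C after ATP addition; read-out basis: % inhibition from 60/0 min fluorescence ratio, DMSO 0%, thioflavine S 100%; repeats: singlicate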
HCV core dimer – inhibitors of HCV core protein dimerization, primary screen, biochemical, TR-FRET, high-throughput; TR-FRET GST/Flag-core106 dimerization, 1536-well; inhibition, % at 5 µM; 0.33% of 300,000 active; AID 1899, 2009;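 active means inhibition above the mean of all tested compounds plus 3 SD, set per screening campaign, cut at about 45% in these data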
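System – GST-tagged and Flag-tagged HCV core protein residues 1-106 · Repeats – one well for each compound · Technique – TR-FRET 671 and 617 nm emission · Doses – one concentration, 5 µM, in 0.5% DMSO · Times – 4 h, 22.5 °C incubation · Also added – Eu donor and XL665 acceptor anti-tag antibodies · Measure – percent inhibition of core106 dimerization signal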
NS3 helicase cf – HCV NS3 helicase inhibitors, retest, confirmation, biochemical, Cy5 molecular beacon fluorescence, triplicate | shares compounds with HCV NS3 hel inh | inhibition, % at 10.9 µM | 31% of 1,600 active | AID 1943, 2009 | NS3 helicase DNA unwinding;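 active means inhibition above the mean of all tested compounds plus 3 SD, cutoff set per campaign, cut at about 36% in these data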
DNA FID counter-2 – compounds displacing fluorescent DNA intercalator, artefact control for HCV NS3 helicase inhibitor project, biochemical, FID fluorescence, triplicate; inhibition, % at 7.9 µM; 4% of 1,600 active; AID 1945, 2009; DNA fluorescent intercalator displacement; shares compounds with HCV NS3 hel inh; in the data active means inhibition above about 37%;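 further: higher means more displacement of ethidium bromide from the DNA hairpin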
DNA FID DR – compounds displacing fluorescent intercalator from DNA, dose response, counter-screen for HCV NS3 helicase inhibitor project, biochemical, fluorescence | shares compounds with HCV NS3 hel inh | fluorescent intercalator displacement from DNA | IC50, µM | 120 tested, under 10 active | AID 2172, 2009
Hits are given with their value; – = inactive; ? = inconclusive; · = no result given; + = active, no number. Unless noted, how the calls were made is not given here.

SMILES | eIF4H FP inh | MLLE-PAM2 inh | PABP polyA inh | DNA FID counter-1 | HCV NS3 hel inh | HCV core dimer | NS3 helicase cf | DNA FID counter-2 | others
O=C1OC(Sc2ccccc2)(c2ccccc2)c2ccccc21 (centres undefined) | · | – | · | · | · | · | · | ·
CC(C)CSCC1OC(n2cnc3c(N)nccc32)C(O)C1O (centres undefined) | · | – | · | · | · | · | · | ·
Cc1cccc(-c2cnc(C(O)c3ccc(Cl)cc3C)[nH]2)c1 (centres undefined) | · | – | · | · | · | · | · | ·
COc1ccc(-c2nsc(C(=O)N(c3ccc(F)cc3)C(C(=O)NC3CCCC3)c3ccc(OC)cc3)c2N)cc1 (centres undefined) | – | – | – | – | – | 52.6 | · | ·
CCOc1ccc(C(=O)N2CCN(c3cnn(-c4ccccc4)c(=O)c3Cl)CC2)cc1 | – | – | – | – | 40.0 | – | – | –
COc1ccc(-c2nnn(CC(=O)N(Cc3ccco3)C(C(=O)NCC3CCCO3)c3ccco3)n2)cc1 (centres undefined) | – | – | – | – | 45 | – | – | –
OC[C@@H]1CN(Cc2ccc(-c3ccccc3)cc2)C[C@H](n2cnc3c(NCc4ccncc4)ncnc32)O1 | · | – | · | · | · | · | · | ·
O=C(/C=C/c1ccccc1Cl)c1ccccc(=O)c1O | – | – | – | – | 44.1 | – | 77.8 | – | DNA FID DR=–
Cc1ccc2nc3sc(C(=O)N4CCOCC4)c(N)c3cc2c1 | – | – | – | – | – | – | · | ·
Cc1nn(C)cc1S(=O)(=O)N1CCN(Cc2ccccc2Cl)CC1 | – | – | – | – | – | – | · | ·
O=S(=O)(c1cccc(C(F)(F)F)c1)N1CCN(S(=O)(=O)c2ccc3c(c2)OCCO3)CC1 | · | – | · | · | · | · | · | ·
CCCOc1ccc(NC(=O)CC2Nc3ccccc3NC2=O)cc1 (centres undefined) | – | – | – | – | – | – | · | ·
CCOc1cccc(C(=O)Nc2ccc(N(CC)CC)cc2)c1 | – | – | – | – | – | – | · | ·
Nc1c2c(nc3cccc(Cl)c13)N(c1ccccc1)CC2 | – | – | – | – | – | – | · | ·
CN(C)C1CCCCC=CC(=O)NC1 (centres undefined) | · | – | · | · | · | · | · | ·
CCOc1ccc(C(Nc2ccc(C)cc2)P2(=O)OCCCO2)cc1 (centres undefined) | – | – | – | – | – | – | · | ·
CC1(OC(=O)CCc2ccccc2)C(=O)C=C2C=C(c3ccc(C#N)cc3)N(Cc3ccccc3)C=C2C1=O (centres undefined) | – | – | – | · | · | – | · | ·
O=[N+]([O-])c1cc2oc3c(c2c(C=NCc2ccccc2)c1O)CCCC3 | 76.5 | – | + | – | 51.1 | – | 74.6 | 69.2
CC(C)CCSc1nc2[nH]ncc2c(=O)[nH]1 | – | – | – | – | – | – | · | ·
CCOC(=O)c1cnc2c(C)cc(C)cc2c1NCCCN1CCOCC1 | – | – | – | 71 | 41 | · | – | 77
CCOc1ccc(OCCC(=O)OCC(=O)NC2CCCC2)cc1 | · | – | · | · | · | · | · | ·
CC(=O)c1cccc(N=Cc2c(O)ccc3ccccc23)c1 | – | – | – | – | – | – | · | ·
COc1ccc(CCN2C(=O)CC(Nc3ccc(N4CCOCC4)cc3)C2=O)cc1OC (centres undefined) | – | – | – | – | 45.8 | – | – | –
CC(C)N1C(=O)CC(Nc2cccc3cccc(N)c23)C1=O (centres undefined) | ? | – | – | – | 40.0 | · | – | –
O=c1nc2s/c(=C\c3ccco3)c(=O)n2nc1Cc1ccc(F)cc1 | 84.2 | – | 57.6 | – | 47.2 | – | – | –
SMILES | eIF4H FP inh | MLLE-PAM2 inh | PABP polyA inh | DNA FID counter-1 | HCV NS3 hel inh | HCV core dimer | NS3 helicase cf | DNA FID counter-2 | others
Cc1cc(C)nc(OC(C(=O)O)C(OCCc2ccccc2)(c2ccccc2)c2ccccc2)n1 (centres undefined) | – | – | – | – | 37 | – | 107 | –
CC(c1nc2ccccc2[nH]1)N(C(=O)C1=NNC(=O)CC1)c1ccccc1 (centres undefined) | · | – | · | · | · | · | · | ·
O=C(COc1cccc(Oc2ccccc2)c1)Nc1ccc(SC(F)F)cc1 | – | – | – | – | – | – | · | ·
O=C(CSc1nnc(-c2ccco2)n1Cc1ccccc1)c1ccc(F)cc1 | – | – | – | – | 39.3 | – | 74.1 | –
COc1ccc(C)cc1NC(=O)CN1CCCC1c1ccc2c(c1)OCCCO2 (centres undefined) | · | – | · | · | · | · | · | ·
Cc1ccc(CNC(=O)CS(=O)(=O)Cc2nc(-c3ccc(C)cc3)oc2C)cc1 | – | – | – | – | 40.7 | – | – | –
Cc1c(O)ccc(C(=O)CN2CCN(Cc3ccc4c(c3)OCO4)CC2)c1O | – | – | – | 98.2 | 84.3 | – | – | –
CC(C)CN=Cc1c(O)c([N+](=O)[O-])cc2oc3c(c12)CCCC3 | ? | – | – | – | 45.8 | – | – | 62.6
CN1CCN(C(c2ccc(Br)cc2)c2cc(Cl)c3cccnc3c2O)CC1 (centres undefined) | – | – | – | – | 40.0 | – | – | 74.2
Cc1ccccc1CN1CCc2c(OCC(=O)N3CCCc4ccccc43)cccc2C1=O | – | – | – | – | 75.2 | – | – | –
CC(=O)N1c2ccc(S(=O)(=O)NCCC(=O)Nc3ccc(OC(F)(F)F)cc3)cc2CC1C (centres undefined) | – | – | – | – | – | – | · | ·
Cc1ccc(C(=O)C2=C(O)C(=O)N(Cc3cccnc3)C2c2cccc(Oc3ccccc3)c2)o1 (centres undefined) | – | · | – | – | 44.9 | – | 86.2 | – | DNA FID DR=–
CCCC1OC(c2ccco2)OCC1CC (centres undefined) | · | – | · | · | · | · | · | ·
O=C(O)CSc1cc(C(=O)c2cc(F)ccc2O)cn2c(=O)c3c(-c4ccccc4)csc3nc12 | 50.4 | – | – | – | – | 51.8 | · | ·
O=C(CSc1ccc(Cl)cc1)N1CCN(c2ccc([N+](=O)[O-])cc2Cl)CC1 | – | – | – | – | – | – | · | ·
CC(=O)c1ccc(NC(=O)c2noc3c2CCC3)cc1 | – | – | – | – | – | – | · | ·
Cn1cccc1CC(=O)NNC(=S)Nc1ccc(Cl)cc1 | – | – | – | – | 36.4 | – | – | –
CCOC(=O)c1sc(=S)n(-c2cc(F)ccc2F)c1N | – | – | – | – | – | – | · | ·

Bioassay records deposited in PubChem BioAssay by several laboratories.
